Only some compounds are listed: those with a hit (about 1.8% of all), similar ones and a draw of the others.
Beta2AR agonist: activates human beta-2 adrenergic receptor causing internalization; P07550; Am2.2-beta2AR cells, FAP receptor internalization, flow cytometry; response, % (no concentration beside the values); 0.43% of 340,000 active;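 active = response above a set limit, near 3 SD of response in nonfluorescent compounds, cut at about 42% in these data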
CCR6 antag: blocks CCL20-driven beta-arrestin recruitment at human CCR6 | inhibition, % at 20 µM | CHO-K1 CCR6 PathHunter beta-arrestin, luminescence, CCL20-stimulated | P51684 | 0.49% of 340,000 active;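 active = compounds whose inhibition of the agonist-driven luminescence signal at 20 µM reaches about 50%, limit read from the data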;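 note: cells stimulated with CCL20 at 14 nM final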
Target sequence (P51684 whole entry, looked up): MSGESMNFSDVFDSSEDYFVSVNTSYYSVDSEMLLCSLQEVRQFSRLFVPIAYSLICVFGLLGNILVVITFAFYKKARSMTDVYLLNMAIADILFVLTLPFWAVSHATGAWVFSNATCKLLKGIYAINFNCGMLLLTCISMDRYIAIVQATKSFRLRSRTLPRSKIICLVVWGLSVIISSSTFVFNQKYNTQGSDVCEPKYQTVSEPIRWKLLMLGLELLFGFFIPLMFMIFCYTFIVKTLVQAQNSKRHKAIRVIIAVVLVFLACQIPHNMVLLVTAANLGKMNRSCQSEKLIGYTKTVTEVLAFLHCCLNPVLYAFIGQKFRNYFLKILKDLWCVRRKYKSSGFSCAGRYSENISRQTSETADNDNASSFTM
APJ ag: activates the human apelin receptor APJ; P35414; CHO-K1 APJ PathHunter beta-arrestin, luminescence; 0% DMSO wells, 100% apelin; activation, % at 20 µM; 0.11% of 330,000 active; AID 2520;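 active = activation more than six SD over the plate average, tested at 20 µM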
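Material: CHO-K1 APJ beta-arrestin complementation cell line; Input: cell density 1000 per well; Incubation: compound stimulation 90 min at 25 °C, detection 60 min; Signal: luminescence from split beta-galactosidase complementation, Galacton Star/Emerald II substrate; Controls: DMSO-only wells as negative, 10 nM Apelin-13 as positive control.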
CXCR6 block: CXCR6 (human) receptor inhibition; O00574; CHO-K1 PathHunter CXCR6 beta-arrestin, luminescence; inhibition, % at 20 µM; 0.36% of 360,000 active; AID 602244; in the data active = inhibition above about 34%, passing the limit was not always enough;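 note: antagonist mode with CXCL16 agonist at 10 nM final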
EBI2 block: EBI2 (human) antagonism; 0.81% of 360,000 active; EBI2 beta-arrestin recruitment, luminescence, 7a,25-OHC stimulated; inhibition, % at 5 µM; P32249; in the data active = inhibition above about 38%;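 note: enzyme fragment complementation signal reports receptor beta-arrestin coupling in cells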
APJ antag: antagonists of human APJ apelin receptor; CHO-K1 APJ beta-arrestin complementation, luminescence; inhibition, % at 20 µM; 0.32% of 330,000 active; AID 2521;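 active = inhibition above about 40% at 20 µM, limit read from the data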;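 note: cells challenged with 10 nM apelin-13 agonist together with compound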
EBI2 conf: EBI2 (human) antagonism, single concentration confirmation; EBI2 beta-arrestin luminescence, 7a,25-OHC antagonism; 29% of 2,400 active; inhibition, % at 5 µM; shares compounds with EBI2 block;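 active = inhibition of at least 50%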
EBI2 ag: counter-screen for EBI2 antagonists: EBI2 agonist activity; shares compounds with EBI2 block; EBI2-expressing cells, agonist mode, luminescence, 60 min; 0% vehicle, 100% 7α,25-dihydroxycholesterol control; activation, % at 5 µM; 2,400 tested, under 10 active;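 active = activation of at least 50%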
bGal counter: inhibits E. coli beta-galactosidase, counter-screen for EBI2 antagonists. shares compounds with EBI2 block. purified beta-galactosidase, luminescent Galacton Star, 15 min. inhibition, % at 5 µM. 1% of 2,400 active;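 active = replicate-average signal at least 3 plate SD below neutral wells, shown as high inhibition, flagging enzyme-inhibiting false positives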;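 note: higher means stronger loss of beta-gal luminescence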
Large screens that a line does not name were inactive (follow-up assays come after a bar, where shown).

CC1(c2ccccc2)CC(c2ccccc2)=C(C#N)C(=O)N1 (centres undefined)	none (no result: APJ ag, APJ antag)
Cc1ccc(NC(=O)Nc2ccc3c(c2)nnn3C)cc1C	none
Cc1ccc(CNC(=O)C2CCC(CNS(=O)(=O)c3cccs3)CC2)cc1 (centres undefined)	EBI2 block 65.6 | EBI2 conf inactive | EBI2 ag inactive | bGal counter inactive
NC(CCc1ccccc1)c1csc(Nc2ccccn2)n1 (centres undefined)	none (no result: Beta2AR agonist, CCR6 antag, APJ ag, APJ antag)
C(=C\c1ccccc1)/CN1CCN(C(c2ccccc2)c2nnnn2Cc2ccccc2)CC1 (centres undefined)	EBI2 block 46.9 (no result: Beta2AR agonist, CCR6 antag, APJ ag, APJ antag) | EBI2 conf inactive | EBI2 ag inactive | bGal counter inactive
Cc1ccc(/C=C/C(=O)N2CCCN(C(=O)/C=C/c3ccc(C)cc3)CC2)cc1	EBI2 block 94 | EBI2 conf 82 | EBI2 ag inactive | bGal counter inactive
O=C1NC(=S)N/C1=C\C=C\c1ccccc1	none
CCc1ccc(OCC(=O)Nc2ccc(S(=O)(=O)N3CCOCC3)cc2)cc1	none
CCOc1cc(/C=C2/SC(=Nc3ccccc3)N(Cc3cccnc3)C2=O)ccc1OCC#N	EBI2 block 48 | EBI2 conf inactive | EBI2 ag inactive | bGal counter inactive
COc1ccc(-c2cnc(N)nc2-c2ccc(OC)cc2O)cc1	EBI2 block 81.2 | EBI2 conf inactive | EBI2 ag inactive | bGal counter inactive
O=C(O)c1ccc(/C=C2\SC(=S)N(NC(=O)c3ccccc3)C2=O)cc1	none
O=[N+]([O-])c1ccc(Oc2ccc(C(F)(F)F)cn2)cc1	none
C=CCNc1nc(NCCOc2ccccc2Cl)c2sc(-c3ccccc3)cc2n1	EBI2 block 42 (no result: Beta2AR agonist, CCR6 antag, APJ ag, APJ antag) | EBI2 conf inactive | EBI2 ag inactive | bGal counter inactive
COc1ccc(C=C(C#N)C(=O)c2ccccc2)cc1	none (no result: Beta2AR agonist, CCR6 antag, APJ ag, APJ antag)
CCN(c1ccc(NC(=O)COC(=O)c2ccc(C)s2)cc1)C(C)C	EBI2 block 50.2 | EBI2 conf inactive | EBI2 ag inactive | bGal counter inactive
COc1cc2nc(CN3CCN(S(=O)(=O)c4ccc(C)c(C)c4)CC3)[nH]c(=O)c2cc1OC	EBI2 block 47 | EBI2 conf inactive | EBI2 ag inactive | bGal counter inactive
C[C@@H]1CN([C@H](C)CO)S(=O)(=O)c2ccc(C#Cc3ccccc3F)cc2O[C@@H]1CN(C)C(=O)Cc1ccccc1	EBI2 block 72 (no result: Beta2AR agonist, CCR6 antag, APJ ag, APJ antag) | EBI2 conf 79 | EBI2 ag inactive | bGal counter inactive
Cc1cc(NC(=O)Cn2nnc(-c3ccccc3N)n2)no1	none
CCN(CC(=O)NCc1ccc(Cl)cc1)C(=O)/C=C/c1ccc(C#N)cc1	EBI2 block 51 | EBI2 conf inactive | EBI2 ag inactive | bGal counter inactive
CCOC(=O)N1CCN(C(C(=O)NC2CCCC2)C(C)C)CC1 (centres undefined)	none (no result: Beta2AR agonist, CCR6 antag, APJ ag, CXCR6 block, APJ antag)
COc1ccc(CN2CCN(C(=O)c3ccc(S(=O)(=O)N4CCCCCC4)cc3)CC2)cc1	none
COc1cc(C2OC(=O)C3C(c4ccc(OC(C)=O)c(OC)c4)OC(=O)C23)ccc1OC(C)=O (centres undefined)	EBI2 block 62 | EBI2 conf inactive | EBI2 ag inactive | bGal counter inactive
Cc1cc(C)cc(N2CC(C)Cn3c2nc2c3c(=O)[nH]c(=O)n2C)c1 (centres undefined)	none
Cc1ccccc1C(=O)NCCNc1ccc([N+](=O)[O-])cc1	none
Cc1c(N2CCCCC2)[nH]c2ccccc12	none (no result: Beta2AR agonist, CCR6 antag, APJ ag, APJ antag)
S=c1[nH]nc(-c2cc(-c3ccccc3)n[nH]2)n1/N=C/C(Br)=C/c1ccccc1	EBI2 block 52 | EBI2 conf inactive | EBI2 ag inactive | bGal counter inactive
Oc1ccc(-c2cnc3c(Nc4cccc(OC(F)(F)C(F)F)c4)nccn23)cc1	EBI2 block 73 (no result: Beta2AR agonist, CCR6 antag, APJ ag, APJ antag) | EBI2 conf inactive | EBI2 ag inactive | bGal counter inactive
C(=N\Nc1nc2ccccc2[nH]1)/c1ccc2c(c1)OCO2	none (no result: APJ ag, APJ antag)
O=C(c1ccc(Br)s1)N1CCN(C/C=C/c2ccccc2)CC1	EBI2 block 42.8 | EBI2 conf inactive | EBI2 ag inactive | bGal counter inactive
NS(=O)(=O)c1ccc(NC(=O)COC(=O)CC2Sc3ccccc3NC2=O)cc1 (centres undefined)	none
COc1ccc(N2CCN(C(=O)c3cc(=O)c4cc(C)cc(C)c4o3)CC2)cc1	EBI2 block 80 | EBI2 conf 84 | EBI2 ag inactive | bGal counter inactive
O=C(/C=C/c1ccc(F)cc1)N1CCCN(C(=O)/C=C/c2ccc(F)cc2)CC1	EBI2 block 85 | EBI2 conf 73 | EBI2 ag inactive | bGal counter inactive
COc1ccccc1N1CCN(C2C(=O)Nc3ccccc3-n3nnnc32)CC1 (centres undefined)	none (no result: Beta2AR agonist, CCR6 antag, APJ ag, CXCR6 block, APJ antag)
CCOc1cc(N2CCOCC2)c(OCC)cc1NC(=O)c1ccc(S(=O)(=O)N2CC(C)OC(C)C2)cc1 (centres undefined)	none (no result: APJ ag, APJ antag)
O=C(Nc1cccc(Cl)c1)N1CCN(C/C=C/c2ccccc2)CC1	EBI2 block 54.7 | EBI2 conf inactive | EBI2 ag inactive | bGal counter inactive
O=C(c1ccc(Cl)cc1)N1CCC(O)(CSc2ccccc2)CC1	EBI2 block 68 | EBI2 conf 71 | EBI2 ag inactive | bGal counter inactive
Cc1cc(C)c(C)c(C(=O)CSc2nnc(-c3ccc4[nH]c(C)c(C)c4c3)o2)c1C	EBI2 block 52 | EBI2 conf 56 | EBI2 ag inactive | bGal counter inactive
O=C(/C=C/c1ccc2ccccc2n1)N1CCN(S(=O)(=O)c2ccc(F)cc2)CC1	EBI2 block 50.0 | EBI2 conf inactive | EBI2 ag inactive | bGal counter inactive
O=C(COC(=O)c1cnccn1)c1ccc2ccccc2c1	none
CCN(C(=O)c1cnc(OC)cc1C(F)(F)F)c1ccc(Cl)cc1Cl	none
COc1ccc(N2CCN(C(=O)c3cc(=O)c4cc(C)c(C)cc4o3)CC2)cc1	EBI2 block 92 | EBI2 conf 87 | EBI2 ag inactive | bGal counter inactive
CC1=CCC2C(=O)N(c3ccc(Br)cc3C)C(=O)C2C1 (centres undefined)	none
CCOC(=O)C1CCN(C(=O)c2cc(OCC)c(OCC)c(OCC)c2)CC1	none

Assay outcomes from PubChem.
